Assay results: ChEMBL document CHEMBL1152278, “Discovery of ligands for a novel target, the human telomerase RNA, based on flexible-target virtual screening and NMR” (J Med Chem, 2008)

Experiment: Binding affinity to human telomerase P2b RNA by […]
Procedure, shortened: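 hTR-P2b RNA made by in vitro T7 polymerase transcription from a synthetic DNA template. Titration was at 50 μM RNA in 20 mM sodium phosphate pH 6.7, 50 mM NaCl, 90/10% H₂O/D₂O, 15 °C, with ligand added stepwise. Kd was fitted from 800 MHz imino-proton chemical shifts under a fast-exchange model.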

SMILES	Kd
CN(C)CCCN1c2ccccc2[C@H]2C[C@H]2c2ccccc21	1100 µM
CN1CCN2c3ncccc3Cc3ccccc3C2C1 (stereo not given) [MIRTAZAPINE]	1500 µM
OCCOCCN1CCN(CCCN2c3ccccc3Sc3ccc(C(F)(F)F)cc32)CC1	1100 µM
N#Cc1ccc2c(c1)N(CCCN1CCN(CCO)CC1)c1ccccc1S2	310 µM
O=C(c1ccc(O)cc1)c1ccc(O)cc1	1500 µM
Nc1ccc(NC(=O)c2ccc(N)cc2)cc1	180 µM
C[n+]1ccc(Nc2ccc(NC(=O)c3ccc(N)cc3)cc2)cc1	1100 µM
CN1CCN(CCCN2c3ccccc3Sc3ccc(S(=O)(=O)N(C)C)cc32)CC1 [THIOPROPERAZINE]	450 µM
CCN(CC)Cc1cc(Nc2c3ccccc3nc3c4ccccc4n(C)c23)ccc1O	84 µM
C[n+]1ccc(Nc2ccc(NC(=O)c3ccc(N)cc3[N+](=O)[O-])cc2)cc1	570 µM
